Assay: Critical gelation concentration by vial inversion after addition of PBS
Assay type: physicochemical
Outline: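 Self-assembling collagen-binding peptide amphiphile filaments were dissolved in water. They were either left unsprayed, sprayed with an atomizer, or emitted from a jet nebulizer as a respirable aerosol. PBS was then added to give 1× PBS, and gelation was judged by vial inversion.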

## LRELHLNNN [CBDA]
After spraying with an atomizer
  critical gelation concentration (CGC): 1 mM
Filaments in water, PBS added to final 1× PBS, not sprayed
  critical gelation concentration (CGC): ~ 1 mM
